Experimental findings from ChEMBL document CHEMBL1799919, “Design, synthesis, biological evaluation, and structure-activity relationships of substituted phenyl 4-(2-oxoimidazolidin-1-yl)benzenesulfonates as new tubulin inhibitors mimicking combretastatin A-4” (J Med Chem, 2011) are described below.

Data set [1] relates to HT-1080. Briefly: Antiproliferative activity against human HT1080 cells after 48 hrs by sulforhodamine B assay. The class given is functional, cell-based. As to conditions: HT-1080, 48 h.
In data set [2] the test system is K562. Put plainly: Antiproliferative activity against human K562 cells after 48 hrs by sulforhodamine B assay. It counts as functional, cell-based. The note with it: K562, 48 h.
In data set [3] the test system is CHO-TAX 5-6. Briefly: Antiproliferative activity against paclitaxel-resistant CHO-TAX 5-6 cells after 48 hrs by sulforhodamine B assay. It counts as functional, cell-based. The note with it: Cricetulus griseus, CHO-TAX 5-6, 48 h.
Data set [4] has as its system MDA-MB-231. Briefly: Antiproliferative activity against human MDA-MB-231 cells after 48 hrs by sulforhodamine B assay. The note with it: MDA-MB-231, 48 h. It counts as functional, cell-based.
The subject of data set [5] is L1210. Briefly: Antiproliferative activity against mouse L1210 cells after 48 hrs by sulforhodamine B assay. It counts as functional, cell-based. The note with it: L1210, 48 h.
The subject of data set [6] is CHO-TAX 5-6. Briefly: Resistant ratio of IC50 for paclitaxel-resistant CHO-TAX 5-6 cells to IC50 for CHO cells. It counts as functional, Cricetulus griseus. A digest of the protocol: (§1)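 Ratio of the IC50 in the resistant line (CEM-VLB, CHO-TAX 5-6 or CHO-VV 3-2) to the IC50 in its parental line (CEM or CHO).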
In data set [7] the test system is M21. Briefly: Cell cycle arrest in human M21 cells assessed as accumulation at G2/M phase at 5 times IC50 after 24 hrs using propidium iodide staining by flow cytometric analysis (reference value: 9%). The class given is functional.
Data set [8] has as its system CHO-VV 3-2. Put plainly: Antiproliferative activity against colchicine- and vinblastine-resistant CHO-VV 3-2 cells after 48 hrs by sulforhodamine B assay. The note with it: Cricetulus griseus, CHO-VV 3-2, 48 h.
For data set [9], the system named is HT-1080. Put plainly: Antivasculogenic activity against human HT1080 cells xenografted in chicken chorioallantoic membrane assessed as inhibition of tumor growth at 10 ug per egg, iv measured on day 14 by CAM assay. It counts as functional. More on the design: scale not given: the % may be the effect or the level left.
The nature of data set [10]: Toxicity against fertilized chicken embryo assessed as mortality at 10 ug per egg, iv by CAM assay. The class given is organism-based, Gallus gallus. As to conditions: in vivo. The procedure, abridged: (§2)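 Fertilized chicken eggs incubated 10 days with automatic turning, then static. HT-1080 cells (3.5 × 10^5 cells/egg) grafted onto exposed CAM. On day 11, drug in DMSO diluted into cremophor/ethanol/PBS (6.25/6.25/87.5 v/v) excipient, DMSO below 0.5%, 100 μL injected iv into 10-12 eggs. Eggs incubated to day 17, dead embryos counted. Untreated eggs used for normalization. Two independent experiments, at least 10 eggs each.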

Data set [11] concerns M21. Put plainly: Disruption of cytoskeleton microtubule structure of human M21 cells at 5 times IC50 after 16 hrs by indirect immunofluorescence assay. The class given is functional, cell-based. A digest of the protocol: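 Fixed in 3.7% formaldehyde, permeabilized with saponin, and stained with anti-β-tubulin (TUB 2.1), Alexa-488 secondary and DAPI. Microtubule structure scored by fluorescence microscopy.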

The subject of data set [12] is CEM-VLB. Briefly: Resistant ratio of IC50 for multidrug-resistant human CEM-VLB cells to IC50 for human CEM cells. The class given is functional. A digest of the protocol: as §1
A short description of data set [13]: Antiproliferative activity against mouse B16F0 cells after 48 hrs by sulforhodamine B assay. The class given is functional, cell-based. As to conditions: B16F0, 48 h.
The nature of data set [14]: Antiproliferative activity against mouse P388D1 cells after 48 hrs by sulforhodamine B assay. It counts as functional, cell-based. The note with it: P388D1, 48 h.
Data set [15] concerns HT-29. Briefly: Antiproliferative activity against human HT-29 cells after 48 hrs by sulforhodamine B assay. The note with it: HT-29, 48 h. The class given is functional, cell-based.
Data set [16] has as its system MCF7. Put plainly: Antiproliferative activity against human MCF7 cells after 48 hrs by sulforhodamine B assay. It counts as functional, cell-based. The note with it: MCF7, 48 h.
The test system of data set [17] is MDA-MB-231. Briefly: Displacement of N,N'-ethylenebis(iodoacetamide) from colchicine-binding site of beta-tubulin in human MDA-MB-231 cells at 1000 times IC50 preincubated for after 2 hrs before N,N'-ethylenebis(iodoacetamide) addition measured after 1.5 hrs by chemiluminescence assay. It counts as cell-based. A digest of the protocol:
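EBI (100 μM final) added for 1.5 h at 37 °C; controls received 0.5% DMSO. Lysates (20 μg protein) run on 10% SDS-PAGE and blotted with anti-β-tubulin (TUB 2.1). β-tubulin–EBI adduct band detected by ECL.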

In data set [18] the test system is DU-145. Put plainly: Antiproliferative activity against human DU145 cells after 48 hrs by sulforhodamine B assay. It counts as functional, cell-based. The note with it: DU-145, 48 h.
Data set [19] relates to CHO. Briefly: Antiproliferative activity against CHO cells after 48 hrs by sulforhodamine B assay. The class given is functional, cell-based. The note with it: Cricetulus griseus.
Data set [20] relates to CCRF-CEM. Briefly: Antiproliferative activity against human CEM cells after 48 hrs by sulforhodamine B assay. It counts as functional, cell-based.
The subject of data set [21] is M21. Put plainly: Cell cycle arrest in human M21 cells assessed as accumulation at G0/G1 phase at 5 times IC50 after 24 hrs using propidium iodide staining by flow cytometric analysis (reference value: 61%). The class given is functional.
Data set [22] relates to M21. Put plainly: Cell cycle arrest in human M21 cells assessed as accumulation at S phase at 5 times IC50 after 24 hrs using propidium iodide staining by flow cytometric analysis (reference value: 30%). The class given is functional.
In data set [23] the test system is M21. Put plainly: Antiproliferative activity against human M21 cells after 48 hrs by sulforhodamine B assay. As to conditions: M21, 48 h. It counts as functional, cell-based.
For data set [24], the system named is SK-OV-3. Put plainly: Antiproliferative activity against human SKOV3 cells after 48 hrs by sulforhodamine B assay. It counts as functional, cell-based. As to conditions: SK-OV-3, 48 h.
A short description of data set [25]: Antiproliferative activity against multidrug-resistant human CEM/VLB cells after 48 hrs by sulforhodamine B assay. The class given is functional.
A short description of data set [26]: Toxicity against fertilized chicken embryo assessed as mortality at 1 ug per egg, iv by CAM assay. The class given is organism-based, Gallus gallus. The note with it: in vivo, read-out: Activity. The procedure, abridged:
as §2

In data set [27] the test system is HT-1080. Briefly: Antivasculogenic activity against human HT1080 cells xenografted in chicken chorioallantoic membrane assessed as inhibition of tumor growth at 1 ug per egg, iv measured on day 14 by CAM assay. The class given is functional. More on the design: scale not given: the % may be the effect or the level left.
Data set [28] is described as follows: Toxicity against fertilized chicken embryo assessed as mortality at 3 ug per egg, iv by CAM assay. As to conditions: in vivo, read-out: Activity. It counts as organism-based, Gallus gallus. The procedure, abridged:
as §2

In data set [29] the test system is HT-1080. Briefly: Antivasculogenic activity against human HT1080 cells xenografted in chicken chorioallantoic membrane assessed as inhibition of tumor growth at 3 ug per egg, iv measured on day 14 by CAM assay. The class given is functional. More on the design: scale not given: the % may be the effect or the level left.

Structures are written as SMILES. Activity calls are given as the source filed them. No cut-off for these calls is given here.

With `COc1ccc(OS(=O)(=O)c2ccc(N3CCNC3=O)cc2)cc1`, the IC50 in [1] is 240 nM; in data set [2], 240 nM; in data set [3], 200 nM; in data set [4], 760 nM; in data set [5], 250 nM; in data set [8], 250 nM. In addition, the IC50 in data set [13] is 510 nM; in data set [14], 260 nM; in [15] it was 130 nM; in data set [16] it was 160 nM; in data set [18], 650 nM; in data set [19], 240 nM. In addition, the IC50 stood at 250 nM in data set [20], 98 nM in [23], 320 nM in [24] and 320 nM in data set [25]. The “Ratio IC50” value in data set [6] is 0.83; in data set [12], 1.3. Moreover, the Activity in data set [7] is 95%; in data set [9] it was 13%; in [10], “Active”; in data set [21], 0%; in [22] it was 5%. The outcome in data set [11] was Active. Further, in [17], the inhibition entry is “Active”.
Consider `COc1cc(OS(=O)(=O)c2ccc(N3CCNC3=O)cc2)cc(OC)c1OC`, for which the mortality in data set [26] was 8%. Besides, the IC50 in data set [1] was determined as 5.9 nM; in data set [2], 2.5 nM; in data set [3] it was 3 nM; in [4], 9.4 nM; in data set [5] it was 5.4 nM; in data set [8] it was 8.2 nM. Besides, the IC50 is 9.2 nM in [13]; 2.7 nM in data set [14]; 4 nM in [15]; 5 nM in data set [16]; 8.5 nM in data set [18]; 7.4 nM in [19]. Also, the IC50 in [20] stood at 7.1 nM; in data set [23], 4 nM; in data set [24], 6.1 nM; in data set [25] it was 9.5 nM. The figures for the “Ratio IC50” value in [6] and in [12] were 0.41 and 1.3, respectively. Moreover, the Activity in [7] was 98%; in data set [27], 39%; in data set [21] it was 1%; in data set [22], 1%. For the same compound, the outcome in data set [11] was Active. Also, the inhibition result in data set [17] is “Active”.
With `COc1ccc(/C=C\c2cc(OC)c(OC)c(OC)c2)cc1O` [COMBRETASTATIN A4], the mortality in [26] was 18%; in [28], 41%. Further, the Activity in data set [7] is reported as 98%; in data set [27], 48%; in data set [21] it was 2%; in [22] it was 0%; in data set [29], 45%. Besides, in data set [11], the result was Active. Moreover, the IC50 in [15] came out at 61 nM; in data set [16], 5.6 nM; in data set [23] it was 4.3 nM. In data set [17], the inhibition entry was “Active”.
For the compound `O=C1NCCN1c1ccc(S(=O)(=O)Oc2cccc(I)c2)cc1`, the IC50 in data set [1] came to 19 nM; in data set [2], 14 nM; in data set [3], 8.9 nM; in data set [4] it was 48 nM; in data set [5], 19 nM; in [8] it was 20 nM. Further, the IC50 in [13] stood at 30 nM; in [14] it was 18 nM; in data set [15], 11 nM; in data set [16] it was 18 nM; in data set [18], 57 nM; in [19], 17 nM. Moreover, the IC50 in data set [20] worked out at 17 nM; in data set [23], 10 nM; in data set [24], 23 nM; in data set [25], 18 nM. Also, the results for the “Ratio IC50” value in [6] and in [12] were 0.52 and 1.1, respectively. In addition, the Activity was found to be 77% in data set [7], 2% in data set [21] and 21% in [22]. In addition, the result in [11] and in data set [29] was Active. In data set [17], the inhibition result was “Active”. For the same compound, the mortality in [28] was found to be 43%.
Turning to `Cc1ccc(C)c(OS(=O)(=O)c2ccc(N3CCNC3=O)cc2)c1`, the IC50 was found to be 24 nM in [1]; 18 nM in data set [2]; 14 nM in data set [3]; 69 nM in data set [4]; 21 nM in [5]; 21 nM in [8]. Further, the IC50 turned out to be 49 nM in [13]; 19 nM in data set [14]; 10 nM in data set [15]; 14 nM in data set [16]; 57 nM in data set [18]; 18 nM in data set [19]. Moreover, the half-maximal inhibitory concentration (IC50) in data set [20] is 19 nM; in data set [23] it was 8.5 nM; in [24], 29 nM; in [25], 23 nM. Also, the “Ratio IC50” value amounted to 0.78 in data set [6] and 1.2 in data set [12]. For the same compound, the values for the Activity in data set [7], in data set [21] and in [22] were 77%, 3% and 20%, respectively. Moreover, the result in data set [11] and in data set [29] was Active. The inhibition entry in data set [17] is “Active”. The mortality in [28] came out at 13%.
With `O=C1NCCN1c1ccc(S(=O)(=O)Oc2ccc(F)cc2)cc1`, the IC50 was found to be 190 nM in [1]; 180 nM in data set [2]; 86 nM in data set [3]; 360 nM in [4]; 140 nM in data set [5]; 260 nM in data set [8]. Further, the IC50 in data set [13] worked out at 250 nM; in [14], 240 nM; in [15] it was 120 nM; in data set [16], 170 nM; in data set [18], 550 nM; in data set [19], 230 nM. The IC50 in data set [20] stood at 200 nM; in data set [23], 89 nM; in data set [24], 210 nM; in data set [25] it was 270 nM. The entries for the “Ratio IC50” value in data set [6] and in data set [12] were 0.37 and 1.4, respectively. Besides, the values for the Activity in data set [7], in [21] and in data set [22] were 28%, 51% and 21%, respectively. The outcome in [11] was Active. Besides, the inhibition entry in data set [17] was “Active”. For the same compound, in data set [28], the mortality was determined as 29%. For the same compound, the outcome in data set [29] was inactive.
